Results reported in ChEMBL document CHEMBL1154743, “A novel potent nicotinamide phosphoribosyltransferase inhibitor synthesized via click chemistry” (J Med Chem, 2010).
pIC50: −log10 of the molar value. The source made the active and inactive calls. The calls are words filed in the database; no cut-off is given here.

What was measured:
SH-SY5Y [1] = assay: Cytotoxicity against human SH-SY5Y cells assessed as cell viability after 48 hrs by MTT assay; format: functional, cell-based
Procedure, shortened: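 SH-SY5Y cells incubated with compound for 48 h and viability measured by MTT. Values are mean ± SEM of 8-12 determinations.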

SH-SY5Y [2] = assay: Cytotoxicity against human SH-SY5Y cells assessed as reduction of total cellular NAD(P) level at 1 uM relative to control; format: functional; set-up: scale not given: the % may be the effect or the level left
SH-SY5Y [3] = assay: Cytotoxicity against human SH-SY5Y cells assessed as reduction of total cellular NAD(P) level at 300 nM relative to control; format: functional; set-up: scale not given: the % may be the effect or the level left
Procedure, shortened: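 Total cellular NAD levels in SH-SY5Y cells screened at a single fixed concentration of 300 nM. Expressed relative to control, n = 10.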

SH-SY5Y [4] = assay: Cytotoxicity against human SH-SY5Y cells assessed as reduction of total cellular NAD(P) level; format: functional, cell-based
SH-SY5Y [5] = assay: Cytotoxicity against human SH-SY5Y cells assessed as cell viability after 48 hrs by MTT assay relative to control in presence of nicotinamide; format: functional
SH-SY5Y [6] = assay: Induction of autophagy in human SH-SY5Y cells assessed as LC3/phosphotidylethanolamine coupling after 40 hrs by Western blot analysis; format: functional, cell-based
Procedure, shortened: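 Western blot of LC3-I and LC3-II, with tubulin as reference, in untreated and treated cells exposed to 10 nM compound. Six independent experiments were run, using two LC3 antibodies from different sources.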

## O=C(CCCCCCCn1cc(-c2cccnc2)nn1)Nc1ccccc1Cc1ccccc1
SH-SY5Y [1]
  pIC50: 7.14
SH-SY5Y [2]
  Activity: 30%
SH-SY5Y [3]
  Activity: 75.2%

## O=C(CCCCCCn1cc(-c2cccnc2)nn1)Nc1ccccc1-c1ccccc1
SH-SY5Y [1]
  pIC50: 7.25
SH-SY5Y [2]
  Activity: 26.2%
SH-SY5Y [3]
  Activity: 88.2%

## O=C(CCCCCCCCn1cc(-c2cccnc2)nn1)Nc1ccccc1Cc1ccccc1
SH-SY5Y [1]
  pIC50: 7.09
SH-SY5Y [2]
  Activity: 13.1%
SH-SY5Y [3]
  Activity: 74.7%

## O=C(CCCCCCn1cc(-c2cccnc2)nn1)Nc1ccccc1Cl
SH-SY5Y [1]
  pIC50: 6.69
SH-SY5Y [3]
  Activity: 79.5%

## O=C(CCCCCCCCn1cc(-c2cccnc2)nn1)NCC(c1ccccc1)c1ccccc1
SH-SY5Y [1]
  pIC50: 6.80
SH-SY5Y [2]
  Activity: 32.3%
SH-SY5Y [3]
  Activity: 77.3%

## COc1ccccc1NC(=O)CCCCCCn1cc(-c2cccnc2)nn1
SH-SY5Y [3]
  Activity: 87.9%

## O=C(CCCCCCCCn1cc(-c2cccnc2)nn1)Nc1ccccc1-c1ccccc1
SH-SY5Y [1]
  pIC50: 7.84
SH-SY5Y [2]
  Activity: 13%
SH-SY5Y [3]
  Activity: 35.6%
SH-SY5Y [4]
  pIC50: 7.07

## O=C(CCCCCCn1cc(-c2cccnc2)nn1)Nc1ccccc1Oc1ccccc1
SH-SY5Y [1]
  pIC50: 6.92
SH-SY5Y [2]
  Activity: 24.7%
SH-SY5Y [3]
  Activity: 81.3%

## O=C(CCCCCCn1cc(-c2cccnc2)nn1)Nc1ccccc1Cc1ccccc1
SH-SY5Y [2]
  Activity: 28%
SH-SY5Y [3]
  Activity: 86.1%

## O=C(CCCCCCCn1cc(-c2cccnc2)nn1)n1c2ccccc2c2ccccc21
SH-SY5Y [1]
  pIC50: 7.43
SH-SY5Y [3]
  Activity: 12%
SH-SY5Y [4]
  pIC50: 7.77

## O=C(CCCCCCn1cc(-c2cccnc2)nn1)NCC(c1ccccc1)c1ccccc1
SH-SY5Y [2]
  Activity: 16.8%
SH-SY5Y [3]
  Activity: 83.8%

## O=C(CCCCCCCn1cc(-c2cccnc2)nn1)Nc1ccccc1Oc1ccccc1
SH-SY5Y [1]
  pIC50: 7.43
SH-SY5Y [2]
  Activity: 17.7%
SH-SY5Y [3]
  Activity: 87.9%

## O=C(CCCCCCCCn1cc(-c2cccnc2)nn1)Nc1ccccc1Oc1ccccc1
SH-SY5Y [1]
  pIC50: 7.11
SH-SY5Y [2]
  Activity: 22.6%
SH-SY5Y [3]
  Activity: 79.5%

## O=C(CCCCCCCn1cc(-c2cccnc2)nn1)NCC(c1ccccc1)c1ccccc1
SH-SY5Y [1]
  pIC50: 7.01
SH-SY5Y [2]
  Activity: 23%
SH-SY5Y [3]
  Activity: 11%
SH-SY5Y [4]
  pIC50: 7.31

## NC(=O)c1cccnc1 [NIACINAMIDE]
SH-SY5Y [5]
  Activity: 31%

## O=C(/C=C/c1cccnc1)NCCCCC1CCN(C(=O)c2ccccc2)CC1 [DAPORINAD]
SH-SY5Y [1]
  pIC50: 8.77
SH-SY5Y [6]
  Activity: Active
SH-SY5Y [4]
  pIC50: 9.30

## O=C(CCCCCCCn1cc(-c2cccnc2)nn1)Oc1ccccc1-c1ccccc1
SH-SY5Y [3]
  Activity: 74.7%

## N#CCCCc1cn(-c2ccncc2)nn1
SH-SY5Y [2]
  Activity: 31%
SH-SY5Y [3]
  Activity: 87.8%
